Consider 18 molecules from PubChem BioAssay.

The term viability denotes a read-out of living cells in per cent, often relative to untreated cells. One may read the inhibition as the change of the read-out against control, counted positive when it falls.

A short description of test [1]: S. cerevisiae growth inhibition in permissive medium (OD615), pilot counter-assay for S. cerevisiae lifespan shortening project, permissive growth control (AID 705;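 active means growth inhibition above 25% in both replicates, a cutoff set 3 SD above the mean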). To be noted: OD615, 24 h, at 10 µM, hits give high values. Summed up:
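Test system: Saccharomyces cerevisiae strain carrying genetically modified DeaD replicative-lifespan system; buffer or medium: SC raffinose/galactose permissive medium; dosing: one dose 10 µM, DMSO 0.25% final; times: 24 h exposure, 30 °C; measured by: OD at 615 nm; read-out basis: growth inhibition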

The nature of test [2]: S. cerevisiae growth inhibition in restrictive medium, OD615, pilot screen, restrictive growth control, yeast lifespan reduction project (AID 706;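 active means growth inhibition above a set limit, 3 SD over mean compound inhibition, in both replicates, cut at about 43% in these data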;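 further: modified DeaD lifespan yeast strain shifted to restrictive glucose medium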). As to conditions: OD615, 48 h, at 10 µM, hits give high values. Summed up:
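material = engineered S. cerevisiae DeaD strain | buffer or medium = glucose-based CSMM-D restrictive medium | dosing = one concentration, 10 µM final, 0.25% DMSO | schedule = 4 h pre-growth plus 48 h compound exposure, 30 °C | detection = OD615 absorbance reading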

Test [3] is described as follows: doxorubicin toxicity protection in MRP-1 cells – H69AR cells, CellTiter-Glo, duplicate, MRP-1 activator project, pilot screen (AID 807;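 active means viability increase at or above a cutoff of the median across tested compounds plus 3 SD, cut at about 8.5% in these data, passing the limit was not always enough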;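 further: compound pretreatment 18-22 h then 72 h combined with doxorubicin; 0% = doxorubicin alone and 100% = vehicle without doxorubicin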). As to conditions: H69AR viability with doxorubicin, CellTiter-Glo luminescence; at 10 µM; hits give high values. A general note: Cellular ATP, detected with luciferase, serves as a proxy for viable cell number.
Test [4] can be described thus: viability of HCT116 without oncogenic beta-catenin – human colon tumor cells, pilot screen (AID 823;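 active means cell viability at or below a set limit in both duplicate runs, the limit being the all-compound median minus 4 SD, cut at about 23% in these data, passing the limit was not always enough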;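 further: 0% = wells killed by 20 µM Hyamine and 100% = untreated DMSO cell wells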). To be noted: HCT116 beta-catenin knockout viability, CellTiter-Glo, 60 h; at 10 µM; hits give low values.
The nature of test [5]: viability of PTEN-null HCT116 cells – cell-based, HCT116 clonal line, CellTiter-Glo, pilot screen (AID 824;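 active means viability at or below 27.92% in each of two runs, the all-compound median minus 4 SD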;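 further: 0% = 20 µM Hyamine control and 100% = vehicle cell control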). To be noted: HCT116 PTEN-deleted viability, 60 h, at 10 µM, hits give low values.
Test [6] can be described thus: RAM pathway blockade in budding yeast – dse1pr::URA3 reporter, 5-FOA selection, pilot screen (AID 869).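 Further: 0% = DMSO wells with no growth and 100% = 10 µM 1-NA-PP1 with full growth; RAM network block rescues cells from 5-FOA so hits raise OD615 growth.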 To be noted: S. cerevisiae dse1pr::URA3 5-FOA growth, OD615, 2 d; at 10 µM; hits give high values; strain carries analog-sensitive mutant Cbk1 kinase.
Test [7] in a line: RAM signaling pathway blockade in yeast – S. cerevisiae, Pdr1DBD-CYC8 efflux-inhibited sensitized strain, primary screen (AID 1298;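 active means RAM network inhibition above 8.4% in each of two replicates, 3 SD over the compound average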;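 further: 0% = DMSO untreated cells without growth and 100% = 10 µM 1-NA-PP1 full growth; higher means more yeast growth rescued from 5-FOA killing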). To be noted: S. cerevisiae cbk1-as DSE1-URA3 strain, 5-FOA growth OD615, 2 d; at 50 µM; hits give high values.

Values without a mark were called inactive. Inconclusive results are not listed. The source made the active and inactive calls.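 How the source made its calls, unless noted: active means inhibition over a set limit, the all-compound mean plus 3 SD, in both replicate runs; inconclusive means over that limit in just one replicate run; inactive means at or under that limit in both runs.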

Regarding `CC1CCCN(c2nc3c(c(=O)[nH]c(=O)n3C)n2Cc2ccccc2Cl)C1` (stereo unspecified), the growth inhibition in test [1] is -15.4%; in test [2], -35.9%. Further, in test [3], the viability increase is -5.4%. For the same molecule, the viability in test [4] was 84.9%; in test [5] it was 81%. Moreover, the inhibition in test [6] was 0.485%. Moreover, in test [7], the RAM network inhibition was 9.1%.
For `CCOC(=O)c1ccc(NC(=O)CSc2nc3c(c(=O)n2-c2ccccc2OC)SCC3)cc1`, the growth inhibition is -1.49% in test [1] and -14.6% in test [2]. Also, the viability increase in test [3] was -2.33%. The viability in test [4] was 85.7%; in test [5] it was 81.4%. Further, in test [6], the inhibition was 1.34%. Moreover, the RAM network inhibition in test [7] is 3.9%.
As for `Cc1cc(C(C)(C)C)oc1C(=O)Nc1ccc(CC(=O)O)cc1`, the figures for the growth inhibition in test [1] and in test [2] were -5.71% and 6.31%, respectively. For the same molecule, the viability increase in test [3] was 1.52%. Moreover, the viability in test [4] was 100%; in test [5] it was 98.9%. Also, the inhibition in test [6] was 1.31%. Moreover, the RAM network inhibition in test [7] is 3.99%.
With `CCOc1ccc(N(CC(=O)NCCSc2ccccn2)S(C)(=O)=O)cc1`, the growth inhibition is 0.64% in test [1] and 2.82% in test [2]. Besides, the viability increase in test [3] is -3.63%. Further, the viability in test [4] was 97.8%; in test [5], 95.3%. Besides, the inhibition in test [6] was 0.35%. Also, the RAM network inhibition in test [7] is 3.38%.
With `Cn1c2c(c(=O)n(C)c1=O)CN(Cc1ccco1)CN2`, the figures for the growth inhibition in test [1] and in test [2] were -2% and 5.18%, respectively. The viability increase in test [3] was -2.84%. Also, the viability in test [4] was 95.2%; in test [5] it was 97.7%. In addition, the inhibition in test [6] was -0.115%. Further, in test [7], the RAM network inhibition is -0.06%.
For `C=CCOC(=O)c1[nH]c2c(c1C)C(=O)CC(c1cc(OC)c(OC)c(OC)c1)C2` (stereo unspecified), the growth inhibition in test [1] was 1.75%; in test [2], 6.24%. Also, the viability increase in test [3] was -0.05%. Also, the viability in test [4] is 53.4%; in test [5], 66.7%. Further, the inhibition in test [6] is 3.67%. Further, the RAM network inhibition in test [7] was 5.97%.
Regarding `O=C(Cn1cnc2c(cnn2-c2ccccc2)c1=O)NC1CCCC1`, the growth inhibition in test [1] is 3.55%; in test [2], -3.13%. Besides, the viability increase in test [3] is 1.03%. Also, the viability in test [4] is 99.2%; in test [5] it was 95.8%. Moreover, the inhibition in test [6] is 1.77%. For the same molecule, the RAM network inhibition in test [7] was 2.38%.
With `CCOC(=O)c1ccc(N2C(=O)CC(C3CCCO3)C2=O)cc1` (stereo unspecified), the growth inhibition in test [1] was 4.47%; in test [2] it was 1.21%. For the same molecule, the viability increase in test [3] is -2.28%. Besides, the figures for the viability in test [4] and in test [5] were 101% and 94.3%, respectively. In addition, in test [6], the inhibition was 0.84%. The RAM network inhibition in test [7] is 2.15%.
In the case of `CC(=O)Oc1ccc(N2C(=O)C3C(C2=O)C2(C)C=CC3(C)O2)cc1` (stereo unspecified), the growth inhibition in test [1] was 95.1% (active); in test [2], 100% (active). Also, in test [3], the viability increase was -1.26%. For the same molecule, the viability in test [4] was 99%; in test [5], 98.4%. Besides, the inhibition in test [6] was 2.16%. In addition, in test [7], the RAM network inhibition is 0.09%.
For the molecule `O=C(CCCN1C(=O)c2ccccc2C1=O)Nc1ccccc1C(=O)N1CCOCC1`, the figures for the growth inhibition in test [1] and in test [2] were -5.06% and 2.61%, respectively. The viability increase in test [3] is 0.44%. The viability in test [4] is 102%; in test [5], 103%. Besides, in test [6], the inhibition is 0.11%. In addition, in test [7], the RAM network inhibition is 3.36%.
For the molecule `COc1ccc(NC(=O)Nc2nnc(N3CCCCC3C)s2)cc1OC` (stereo unspecified), the growth inhibition in test [1] was -5.21%; in test [2] it was -10.4%. The viability increase in test [3] is -1.91%. For the same molecule, the viability in test [4] is 99.2%; in test [5], 97.4%. Also, the inhibition in test [6] is 2.48%. Besides, in test [7], the RAM network inhibition was 3.85%.
In the case of `CCc1ccccc1NC(=O)c1cc(-c2cccc(O)c2)on1`, the growth inhibition in test [1] is -21.2%; in test [2], -5.59%. Also, in test [3], the viability increase was -1.49%. For the same molecule, the viability in test [4] was 98%; in test [5] it was 96%. In addition, the inhibition in test [6] was 4.72%. Further, the RAM network inhibition in test [7] is 8.2%.
On to `COc1cc(C(=O)N2CCN(C(=O)C(Cc3cc(C)ccc3C)NC(C)=O)CC2)cc(OC)c1OC` (stereo unspecified), for which the growth inhibition was -24.3% in test [1] and -16.3% in test [2]. Besides, the viability increase in test [3] is -2.13%. Besides, the figures for the viability in test [4] and in test [5] were 97.7% and 88.2%, respectively. In addition, the inhibition in test [6] was 1.05%. Further, the RAM network inhibition in test [7] is 1.42%.
With `CCCCn1c(CCC(=O)O)ccc1-c1cccs1`, the growth inhibition in test [1] was 6.82%; in test [2] it was 10.6%. In addition, the viability increase in test [3] was -3.36%. Further, the viability in test [4] was 97.1%; in test [5], 94.8%. Besides, the inhibition in test [6] is 0.85%. In addition, the RAM network inhibition in test [7] was -1.84%.
`COc1ccc(-c2noc(-c3ccccc3F)n2)cc1`: the growth inhibition is -9.92% in test [1] and -12% in test [2]. Moreover, the viability increase in test [3] is -3.21%. Moreover, the viability in test [4] was 86.6%; in test [5] it was 83.1%. Also, the inhibition in test [6] was 0.965%. The RAM network inhibition in test [7] was 4.28%.
As for `c1ccc(-c2ccccc2-n2cnnn2)cc1`, the values for the growth inhibition in test [1] and in test [2] were 4.66% and 3.99%, respectively. Besides, in test [3], the viability increase is -0.54%. Moreover, the figures for the viability in test [4] and in test [5] were 97.3% and 95.3%, respectively. The inhibition in test [6] was 1.77%. The RAM network inhibition in test [7] was 0.51%.
As for `O=C(NC1CCCCC1)C(c1ccccc1)N1CCC2(CC1)OCCO2` (stereo unspecified), the growth inhibition in test [1] is 0.86%; in test [2], 6.33%. Moreover, the viability increase in test [3] was -4.79%. For the same molecule, the viability is 97.6% in test [4] and 95.5% in test [5]. Besides, in test [6], the inhibition is 1.5%. Moreover, in test [7], the RAM network inhibition is 1.43%.
`CC1Cn2c(nnc2-c2cccc(N)c2)S1` (stereo unspecified): the values for the growth inhibition in test [1] and in test [2] were 1.06% and 14.3%, respectively. In test [3], the viability increase is -1.3%. The viability is 98.7% in test [4] and 100% in test [5]. Besides, the inhibition in test [6] was 1.52%. The RAM network inhibition in test [7] was 3.44%.
